Data as given in ChEMBL document CHEMBL5316304, “Collaborative Virtual Screening Identifies a 2-Aryl-4-aminoquinazoline Series with Efficacy in an In Vivo Model of Trypanosoma cruzi Infection” (J Med Chem, 2023).
≈ marks a conversion by molar mass, not a printed value. Calls of active or inactive are those of the source. No cut-off for these calls is given here.

Key:
Trypanosoma cruzi [1] = experiment: Antitrypanosomal activity against intracellular Trypanosoma cruzi infected in human U2OS cells assessed as parasite growth inhibition incubated for 72 hrs by confocal microscopy; type: functional, organism-based
[2] = Selectivity index, ratio of IC50 for human U2OS cells to IC50 for intracellular Trypanosoma cruzi infected in human U2OS cells; type: toxicity, cell-based; details: for selectivity ratio: U2OS cells, read-out: Selectivity Index
How it was run: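 Host U2OS cell counts and intracellular parasite infection ratio were read from the same 72 h DRAQ5-stained confocal imaging assay. CC50 and EC50 came from 4-parameter logistic fits, and the selectivity index is their ratio.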

[3] = Intrinsic clearance in mouse liver microsomes at 1 uM incubated for 15 to 30 mins by LC/MS/MS analysis; type: ADME, Microsome; details: time 15-30 min
[4] = Intrinsic clearance in human liver microsomes at 1 uM incubated for 15 to 30 mins by LC/MS/MS analysis; type: ADME, Microsome; details: time 15-30 min
[5] = Kinetic solubility of compound in aqueous buffer at pH 6.8 incubated for 16 to 24 hrs by HPLC analysis; type: physicochemical; details: time 16-24 hrs, read-out: Kinetic_solubility
[6] = Permeability of compound incubated for 3 hrs by PAMPA assay; type: ADME; details: read-out: permeability
Trypanosoma cruzi [7] = experiment: Inhibition of Trypanosoma cruzi CYP51 upto 100 uM by fluorescence based assay
Trypanosoma cruzi [8] = experiment: Antitrypanosomal activity against acute-stage Trypanosoma cruzi CL Brener infected in BALB/c mouse assessed as reduction in parasite burden at 50 mg/kg, po bid administered for 5 days measured after 14 days by bioluminescence imaging based analysis; type: functional, organism-based; details: time 14.0 day

Row | SMILES | IC50 (Trypanosoma cruzi [1]; Trypanosoma cruzi, U2OS, 72 h) | selectivity ratio [2] | also measured
1 | CCn1cnc2c(N3CCC(c4ccccn4)C3)nc(-c3ccccn3)nc21 (stereo not drawn) | 2.7 µM | 2.7 | –
2 | c1ccc(-c2nc(NC3(c4ccccn4)CC3)c3ccccc3n2)nc1 | 4.2 µM | 12 | intrinsic clearance (CLint) [3]: 24 µL/min/mg; CLint [4]: 7 µL/min/mg; solubility kinetic [5]: 84 µg/mL (≈ 247 µM); Papp at 3 h [6]: 21.9 ×10⁻⁶ cm/s
3 | c1ccc(-c2nc(N3CCCCC3)c3ccccc3n2)nc1 | 0.9 µM | – | –
4 | c1ccc(CCNc2nc(-c3ccccn3)nc3ccccc23)cc1 | 0.08 µM | – | –
5 | c1ccc(-c2nc(NCCn3ccnc3)c3ccccc3n2)nc1 | 49 µM | 1 | –
6 | Cn1ccnc1CNc1nc(-c2ccccn2)nc2ccccc12 | 3.3 µM | 14 | –
7 | Fc1ccc(C2CCN(c3nc(-c4ccccn4)nc4ccccc34)C2)cc1 (stereo not drawn) | 0.41 µM | 9.2 | intrinsic clearance (CLint) [3]: > 500 µL/min/mg; inhibition (Trypanosoma cruzi [7]): inactive
8 | c1ccc(-c2nc(N3CCCCCC3)c3ccccc3n2)nc1 | 0.1 µM | – | –
9 | c1ccc(C2CCN(c3nc(-c4ccccn4)nc4ccccc34)C2)cc1 (stereo not drawn) | 0.28 µM | 9.7 | intrinsic clearance (CLint) [3]: > 500 µL/min/mg; solubility kinetic [5]: 0.7 µg/mL (≈ 1.99 µM)
10 | c1ccc(-c2nc(N3CCC(c4ccccn4)C3)c3ccccc3n2)nc1 (racemic) | – | – | Activity (Trypanosoma cruzi [8]): inactive
11 | c1ccc(-c2nc(Nc3ccn4nccc4c3)c3ccccc3n2)nc1 | 11 µM | 2.9 | –
12 | Fc1ccc(Nc2nc(-c3ccccn3)nc3ccccc23)cc1 | 1.3 µM | – | –
13 | CCn1cc2nc(-c3ccccn3)nc(N3CCC(c4ccccn4)C3)c2n1 (stereo not drawn) | 0.1 µM | 2.8 | intrinsic clearance (CLint) [3]: 70 µL/min/mg; CLint [4]: < 1 µL/min/mg; solubility kinetic [5]: 94 µg/mL (≈ 253 µM); Papp at 3 h [6]: 22 ×10⁻⁶ cm/s
14 | NC(=O)C1CCN(c2nc(-c3ccccn3)nc3ccccc23)C1 (stereo not drawn) | 23 µM | 2.2 | –
15 | COc1ccc(Nc2nc(-c3ccccn3)nc3ccccc23)cc1 | 1.2 µM | – | –
16 | c1ccc(-c2nc(N3CCc4ncccc4C3)c3ccccc3n2)nc1 | 9.2 µM | 5.5 | –
17 | OC1(c2ccccc2)CCN(c2nc(-c3ccccn3)nc3ccccc23)CC1 | 3.3 µM | 15 | –

Row | SMILES | IC50 (Trypanosoma cruzi [1]; Trypanosoma cruzi, U2OS, 72 h) | selectivity ratio [2] | also measured
18 | c1ccc(OC2CCN(c3nc(-c4ccccn4)nc4ccccc34)C2)cc1 (stereo not drawn) | – | 6.5 | intrinsic clearance (CLint) [3]: > 500 µL/min/mg; CLint [4]: 361 µL/min/mg; solubility kinetic [5]: 7.7 µg/mL (≈ 20.9 µM); Papp at 3 h [6]: 43 ×10⁻⁶ cm/s
19 | c1ccc(-c2nc(NCc3nc4ccccc4o3)c3ccccc3n2)nc1 | 2.5 µM | 16 | –
20 | c1ccc(CN2CCN(c3nc(-c4ccccn4)nc4ccccc34)CC2)cc1 | 0.45 µM | 27 | –
21 | Cn1cc(CNc2nc(-c3ccccn3)nc3ccccc23)cn1 | 9.6 µM | 5.2 | –
22 | Cc1cnc(C)c(Nc2nc(-c3ccccn3)nc3ccccc23)c1 | 14 µM | 3.6 | intrinsic clearance (CLint) [3]: 154 µL/min/mg; CLint [4]: < 1 µL/min/mg; solubility kinetic [5]: 31 µg/mL (≈ 94.7 µM); Papp at 3 h [6]: 20.1 ×10⁻⁶ cm/s
23 | c1ccc(-c2nc(N3CCC(c4ccccn4)C3)c3ccccc3n2)nc1 (stereo in doubt; 85-tR2) | – | – | IC50 (Trypanosoma cruzi [1]; u2os): 0.96 µM; Selectivity Index [2]: 6.4
24 | CCCN(CCC)c1nc(-c2ccccn2)nc2ccccc12 | 0.17 µM | – | –
25 | N#CC1CCN(c2nc(-c3ccccn3)nc3ccccc23)CC1 | 24 µM | 2.1 | –
26 | c1ccc(-c2nc(NCCn3cnc4ccccc43)c3ccccc3n2)nc1 | 8.2 µM | 6.1 | –
27 | Cc1cccnc1CNc1nc(-c2ccccn2)nc2ccccc12 | 1.6 µM | 15 | –
28 | Cn1ccc2nc(-c3ccccn3)nc(N3CCC(c4ccccn4)C3)c21 (stereo not drawn) | 0.56 µM | 16 | solubility kinetic [5]: 90 µg/mL (≈ 253 µM); Papp at 3 h [6]: 21.9 ×10⁻⁶ cm/s
29 | Cc1ccc(Nc2nc(-c3ccccn3)nc3ccccc23)cc1 | 0.12 µM | – | –
30 | c1ccc(-c2nc(N3CCCC3)c3ccccc3n2)nc1 | 1.1 µM | 8.6 | –
31 | c1ccc(C2CCCN(c3nc(-c4ccccn4)nc4ccccc34)C2)cc1 (stereo not drawn) | 0.36 µM | 6.4 | intrinsic clearance (CLint) [3]: 318 µL/min/mg; CLint [4]: 205 µL/min/mg; solubility kinetic [5]: 0.1 µg/mL (≈ 0.273 µM); Papp at 3 h [6]: 41.6 ×10⁻⁶ cm/s
32 | CC(Nc1nc(-c2ccccn2)nc2ccccc12)c1ccccn1 (stereo not drawn) | 2.7 µM | 18 | –
33 | c1ccc(CNc2nc(-c3ccccn3)nc3ccccc23)cc1 | 0.13 µM | 57 | –
